NadD block – blocks S. aureus nicotinate mononucleotide adenylyltransferase | purified NadD enzyme, colorimetric absorbance read-out | inhibition, % at 20 µM | 0.78% of 360,000 active; in the data active means inhibition above about 26%
ABHD5-PLIN5 inh – blocks binding of human ABHD5 to perilipin-5; 0.78% of 360,000 active; Split G. princeps luciferase complementation, luminescence, 4 h; AID 602281; inhibition, % at 4 µM; Q00G26+Q8WTS1;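 active means inhibition above the mean inhibition across every tested compound plus 3 SD, cut at about 22% in these data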
rCAG RNA binder – r(CAG) repeat RNA binding | TO-PRO-1 dye displacement fluorescence | inhibition, % at 3 µM | 1.3% of 370,000 active;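 active means inhibition above the plate cutoff, the mean of all test compounds on that plate plus 3 SD, cut at about 35% in these data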;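 further: higher means more dye released from RNA so lower well fluorescence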
core dimer inh – blocks dimerization of HCV core protein. 0.33% of 300,000 active. TR-FRET GST/Flag-core106 dimerization, 1536-well. inhibition, % at 5 µM;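 active means inhibition above the mean of all tested compounds plus 3 SD, set per screening campaign, cut at about 45% in these data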
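Assay system – GST-tagged and Flag-tagged HCV core protein residues 1-106 · Quantity – core106 proteins, GST 13.5 nM and Flag 17 nM · Benchmarks – unlabelled core106 and no-GST-core106 wells · Read-out basis – percent inhibition of core106 dimerization signal · Detection – time-resolved FRET, ex 340 nm, em 617 and 671 nm · Schedule – 4 h at 22.5 °C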
rCAG bind conf – r(CAG) RNA repeat binding, confirmation; 70% of 4,300 active; TO-PRO-1 dye displacement fluorescence; AID 652065; inhibition, % at 3 µM; shares compounds with rCAG RNA binder;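 active means inhibition above a per-plate cutoff, the mean inhibition of sample wells plus 3 SD, cut at about 35% in these data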;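 further: loss of TO-PRO-1 fluorescence as compound displaces dye from 1x1 AA loop RNA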
DNA CAG counter – counter-screen for rCAG RNA binders: DNA CAG dye complex inhibitors; 94% of 4,300 active; shares compounds with rCAG RNA binder; AID 652068; inhibition, % at 3 µM; d(CAG) DNA oligo TO-PRO-1 dye displacement, fluorescence;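 active means inhibition above its plate's cutoff, the mean test-well inhibition plus 3 SD, cut at about 4.8% in these data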;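 further: hits displace the dye from DNA and so lower well fluorescence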
Numbers stand for hits; i = inactive; nt = no result given. Sampled rows, rich in hits. Any-hit rate of the full collection: about 2.6%.

SMILES | NadD block | ABHD5-PLIN5 inh | rCAG RNA binder | core dimer inh | rCAG bind conf | DNA CAG counter
Cc1cccc(NC(=S)N(Cc2ccc(Br)cc2)Cc2ccc(C(=O)O)cc2)c1 | i | i | i | i | nt | nt
O=C(CSc1ncnc2nc[nH]c12)Nc1nnc(SCc2ccc(Cl)c(Cl)c2)s1 | i | i | 42 | i | 61 | 24
C[C@H](NC(=O)[C@@H]1CCCN1C(=O)[C@@H]1CCCN1C(=O)c1ccc(Cl)cc1)c1ccccc1 | i | i | i | nt | nt | nt
CCOC(=O)C1=CCN(S(=O)(=O)c2ccccc2C(=O)OC)C1c1ccc(Cl)cc1 (configuration not stated) | i | i | i | nt | nt | nt
COC(=O)[C@H](CC(C)C)NC(=O)NCCCc1ccccc1 | i | i | 48 | i | i | i
O=C(N[C@@H](Cc1c[nH]c2ccccc12)C(=O)O)C1CCN(S(=O)(=O)c2ccc(Cl)cc2)CC1 | i | i | 35 | i | i | 8.2
CC1Cc2cc(/C=C3/SC(=S)NC3=O)ccc2O1 (configuration not stated) | i | i | 37 | i | i | 5.9
Cc1ccc2nc(N3C(=O)C(O)=C(C(=O)c4ccco4)C3c3ccc(O)cc3)sc2c1 (configuration not stated) | i | i | 67 | i | 50 | 16
O=C(O)CN1C(=O)/C(=C\c2ccccc2OCc2ccc(Cl)cc2Cl)SC1=S | i | i | 79 | i | 90 | 66
Cc1c(NC(=O)c2cc(-c3ccccc3)nc3ccccc23)c(=O)n(-c2ccccc2)n1C | i | i | i | nt | nt | nt
